Series [1] in a line: Lipophilicity, log P of the compound. It is filed as physicochemical. Particulars: octanol/water.
Series [2] deals with Mycobacterium tuberculosis. As to the kind of experiment: Antimycobacterial activity against Mycobacterium tuberculosis H37Rv by BACTEC 460 radiometric method. It counts as functional. The method, boiled down: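 Radiometric BACTEC assay against the H37Rv strain, run per a previously reported method. Positive controls were rifampicin, streptomycin and isoniazid. The MIC was read in µM.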

Series [3] addresses DNA gyrase subunit A/DNA gyrase subunit B (Mycobacterium tuberculosis (strain ATCC 25618 / H37Rv), UniProt P9WG45+P9WG47). Kind of series: Inhibition of Mycobacterium tuberculosis DNA gyrase supercoiling activity using relaxed pBR322 as substrate after 30 mins by agarose gel electrophoresis. It counts as protein-complex assay.

SMILES strings stand for the structures. ≈ marks a conversion by molar mass, not a printed value.

For orientation: logP means a log measure of how a compound divides between an organic and an aqueous phase. By MIC is commonly meant the lowest concentration found to suppress growth. Read a low MIC as inhibition by little substance. Usually IC50 stands for the midpoint of a concentration-inhibition curve. Read a low IC50 as inhibition by little substance.

DNA gyrase subunit A/DNA gyrase subunit B, sequence (P9WG45 whole entry): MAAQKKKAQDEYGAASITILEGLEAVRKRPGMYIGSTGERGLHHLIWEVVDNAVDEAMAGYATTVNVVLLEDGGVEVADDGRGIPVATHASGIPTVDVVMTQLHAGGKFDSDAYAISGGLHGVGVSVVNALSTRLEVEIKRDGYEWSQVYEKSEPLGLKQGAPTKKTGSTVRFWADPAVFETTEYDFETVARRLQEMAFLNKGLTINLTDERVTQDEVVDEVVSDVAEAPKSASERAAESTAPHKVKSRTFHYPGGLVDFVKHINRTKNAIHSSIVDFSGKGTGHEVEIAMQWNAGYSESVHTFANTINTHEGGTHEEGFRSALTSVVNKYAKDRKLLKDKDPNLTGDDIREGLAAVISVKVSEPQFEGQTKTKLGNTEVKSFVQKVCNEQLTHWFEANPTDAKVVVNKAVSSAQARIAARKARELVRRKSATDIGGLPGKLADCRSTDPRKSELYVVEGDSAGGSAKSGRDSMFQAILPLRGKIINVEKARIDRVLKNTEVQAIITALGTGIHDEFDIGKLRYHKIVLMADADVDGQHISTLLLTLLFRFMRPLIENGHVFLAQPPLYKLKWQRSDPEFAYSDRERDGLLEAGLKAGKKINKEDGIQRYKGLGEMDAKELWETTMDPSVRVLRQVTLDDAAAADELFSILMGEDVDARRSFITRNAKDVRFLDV
DNA gyrase subunit A/DNA gyrase subunit B, sequence (P9WG47 whole entry): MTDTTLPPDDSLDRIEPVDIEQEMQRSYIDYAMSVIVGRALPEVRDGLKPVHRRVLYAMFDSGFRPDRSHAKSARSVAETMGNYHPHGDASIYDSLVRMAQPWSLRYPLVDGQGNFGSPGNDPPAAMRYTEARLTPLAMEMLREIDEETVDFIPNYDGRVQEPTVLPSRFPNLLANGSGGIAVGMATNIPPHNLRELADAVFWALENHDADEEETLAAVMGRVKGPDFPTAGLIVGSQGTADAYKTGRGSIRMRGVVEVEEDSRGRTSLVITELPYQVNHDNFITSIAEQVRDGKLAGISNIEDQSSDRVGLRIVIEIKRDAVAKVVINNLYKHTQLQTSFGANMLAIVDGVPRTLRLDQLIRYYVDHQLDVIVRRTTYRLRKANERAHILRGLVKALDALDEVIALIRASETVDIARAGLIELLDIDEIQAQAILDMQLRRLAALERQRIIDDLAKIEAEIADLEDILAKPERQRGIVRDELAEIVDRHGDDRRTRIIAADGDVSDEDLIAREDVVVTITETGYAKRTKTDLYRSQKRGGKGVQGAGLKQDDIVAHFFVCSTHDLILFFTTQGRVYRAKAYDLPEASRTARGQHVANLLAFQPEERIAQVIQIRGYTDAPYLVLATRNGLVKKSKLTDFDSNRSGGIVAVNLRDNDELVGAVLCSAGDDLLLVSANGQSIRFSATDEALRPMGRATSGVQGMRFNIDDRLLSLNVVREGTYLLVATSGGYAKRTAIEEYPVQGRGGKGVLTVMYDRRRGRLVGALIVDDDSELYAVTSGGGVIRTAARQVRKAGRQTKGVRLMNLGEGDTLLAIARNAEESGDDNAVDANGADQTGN

Consider `COc1ccc2c(c1)nc(-c1ccc(F)cc1)n2Cc1ccc(F)cc1`, for which, in series [1] (read-out: logP), the logP was 5.02. Further, in series [2], the MIC is 285 µM (≈ 99.9 µg/mL).

With `COc1ccccc1-c1nc2ccccc2[nH]1`, the logP in series [1] (read-out: logP) turned out to be 2.74. Also, the MIC in series [2] is 406 µM (≈ 91.1 µg/mL).

`COc1ccc2[nH]c(-c3ccc(F)cc3)nc2c1`: the logP in series [1] (read-out: logP) is 2.9. In series [3], this molecule had an IC50 of 380 µM. In addition, the MIC in series [2] turned out to be 103 µM (≈ 25 µg/mL).

Take `Oc1ccc(-c2nc3ccccc3[nH]2)cc1`: the logP in series [1] (read-out: logP) was found to be 2.47. Also, inhibition of growth in series [2] (MIC) required 424 µM (≈ 89.1 µg/mL).

Regarding `Fc1ccc(Cn2c(-c3ccc(F)cc3)nc3ccccc32)cc1`, the lipophilicity (logP) in series [1] (read-out: logP) stood at 5.51. Further, in series [2], the MIC was found to be 312 µM (≈ 99.9 µg/mL).

For the molecule `[H]/N=C(/N)N[C@H]1[C@H](O)[C@@H](O)[C@H](O[C@@H]2O[C@@H](C)[C@](O)(C=O)[C@H]2O[C@@H]2O[C@@H](CO)[C@H](O)[C@@H](O)[C@@H]2NC)[C@@H](N/C(N)=N\[H])[C@@H]1O` [STREPTOMYCIN], the logP in series [1] (read-out: logP) is 8.01. The same molecule came in with an MIC in series [2] of 4 µM (≈ 2.33 µg/mL).

Turning to `COc1ccc2c(c1)nc(-c1ccc3c(c1)OCO3)n2Cc1ccc2c(c1)OCO2`, the logP in series [1] (read-out: logP) was 4.26. Also, in series [3], the IC50 came out at 294 µM. The molecule also displayed an MIC in series [2] of 24 µM (≈ 9.66 µg/mL).

In series [1], `NNC(=O)c1ccncc1` [ISONIAZID] gave a logP of 0.64. Also, in series [2], it took 1 µM (≈ 0.137 µg/mL) to inhibit growth (MIC).

Regarding `CO[C@H]1/C=C/O[C@@]2(C)Oc3c(C)c(O)c4c(O)c(c(/C=N/N5CCN(C)CC5)c(O)c4c3C2=O)NC(=O)/C(C)=C\C=C\[C@H](C)[C@H](O)[C@@H](C)[C@@H](O)[C@@H](C)[C@H](OC(C)=O)[C@@H]1C` [RIFAMPIN], in series [1], the log partition coefficient (logP) is reported as 3.72. The molecule further registered an MIC in series [2] of 3 µM (≈ 2.47 µg/mL).

In the case of `c1ccc2c(c1)nc(-c1ccc3c(c1)OCO3)n2Cc1ccc2c(c1)OCO2`, the logP in series [1] (read-out: logP) is 2.64. The molecule further returned an IC50 in series [3] of 85.7 µM. This molecule showed an MIC in series [2] of 67 µM (≈ 24.9 µg/mL).
